Calls of active or inactive are those of the source. The rule behind the calls is not given here.
How the values were obtained:
[1] = system: Mus musculus; test: Neurotoxicity in Albino mouse at 100 mg/kg, ip after 30 mins by RotaRod test; type: toxicity, organism-based; design: dose 100 mg/kg, route intraperitoneal; details: in vivo, 0.5 h
In short: (§1)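 Phase I protocol of the NINCDS antiepileptic drug development programme in albino mice, covering MES, subcutaneous pentylenetetrazole (metrazol) and rotarod neurotoxicity. Doses were 30, 100 and 300 mg/kg, read at 1/2 h and 4 h. One animal per dose and time point, scored as 0/1 (no activity) or 1/1 (noticeable activity).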

[2] = system: Mus musculus; test: Anticonvulsant activity in Albino mouse at 100 mg/kg, ip after 4 hrs by MES test; type: functional, organism-based; design: dose 100 mg/kg; in short: as §1
[3] = system: Mus musculus; test: Anticonvulsant activity in Albino mouse at 30 mg/kg, ip after 4 hrs by MES test; type: functional, organism-based; design: dose 30 mg/kg; in short: as §1
[4] = system: Mus musculus; test: Anticonvulsant activity against metrazole-induced seizures in Albino mouse at 100 mg/kg, ip after 30 mins by scMet assay; type: functional, organism-based; design: dose 100 mg/kg; in short: as §1
[5] = system: Mus musculus; test: Neurotoxicity in Albino mouse at 100 mg/kg, ip after 4 hrs by RotaRod test; type: toxicity, organism-based; design: dose 100 mg/kg, route intraperitoneal; details: in vivo; in short: as §1
[6] = system: Mus musculus; test: Neurotoxicity in Albino mouse at 30 mg/kg, ip after 30 mins by RotaRod test; type: toxicity, organism-based; design: dose 30 mg/kg, route intraperitoneal; details: in vivo, 0.5 h; in short: as §1
[7] = system: Mus musculus; test: Anticonvulsant activity in Albino mouse at 300 mg/kg, ip after 4 hrs by MES test; type: functional, organism-based; design: dose 300 mg/kg; in short: as §1
[8] = system: Mus musculus; test: Neurotoxicity in Albino mouse at 30 mg/kg, ip after 4 hrs by RotaRod test; type: toxicity, organism-based; design: dose 30 mg/kg, route intraperitoneal; details: in vivo; in short: as §1
[9] = system: Mus musculus; test: Anticonvulsant activity in Albino mouse by MES test at 100 mg/kg, ip after 30 mins; type: functional, organism-based; design: dose 100 mg/kg; in short: as §1
[10] = system: Mus musculus; test: Antidepressant activity in Albino mouse assessed as duration of immobility at 10 mg/kg, ip by forced-swimming test; type: functional; details: route intraperitoneal
In short: (§2)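 Porsolt forced-swim test in albino mice. Drug given ip at 0.5 ml/20 g body weight, 1 h before testing. Controls received 1% aqueous Tween 80. Each mouse was placed singly in a water-filled Plexiglas cylinder for 6 min. Immobility (floating upright with only slight movements to stay afloat) was timed over the last 4 min.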

[11] = system: Mus musculus; test: Anticonvulsant activity against metrazole-induced seizures in Albino mouse at 300 mg/kg, ip after 4 hrs by scMet assay; type: functional, organism-based; design: dose 300 mg/kg; in short: as §1
[12] = system: Mus musculus; test: Antidepressant activity in Albino mouse assessed as duration of immobility at 10 mg/kg, ip by forced-swimming test relative to control; type: functional; details: route intraperitoneal; in short: as §2
[13] = system: Mus musculus; test: Anticonvulsant activity against metrazole-induced seizures in Albino mouse at 30 mg/kg, ip after 30 mins by scMet assay; type: functional, organism-based; design: dose 30 mg/kg; in short: as §1
[14] = system: Mus musculus; test: Anticonvulsant activity against metrazole-induced seizures in Albino mouse at 300 mg/kg, ip after 30 mins by scMet assay; type: functional, organism-based; design: dose 300 mg/kg; in short: as §1
[15] = system: Mus musculus; test: Neurotoxicity in Albino mouse at 300 mg/kg, ip after 30 mins by RotaRod test; type: toxicity, organism-based; design: dose 300 mg/kg, route intraperitoneal; details: in vivo, 0.5 h; in short: as §1
[16] = system: Mus musculus; test: Anticonvulsant activity in Albino mouse by MES test at 30mg/kg, ip after 30 mins; type: functional, organism-based; in short: as §1
[17] = system: Mus musculus; test: Anticonvulsant activity against metrazole-induced seizures in Albino mouse at 30 mg/kg, ip after 4 hrs by scMet; type: functional, organism-based; design: dose 30 mg/kg; in short: as §1
[18] = system: Mus musculus; test: Anticonvulsant activity in Albino mouse by MES test at 300 mg/kg, ip after 30 mins; type: functional, organism-based; design: dose 300 mg/kg; in short: as §1
[19] = system: Mus musculus; test: Anticonvulsant activity against metrazole-induced seizures in Albino mouse at 100 mg/kg, ip after 4 hrs by scMet assay; type: functional, organism-based; design: dose 100 mg/kg; in short: as §1
[20] = system: Mus musculus; test: Neurotoxicity in Albino mouse at 300 mg/kg, ip after 4 hrs by RotaRod test; type: toxicity, organism-based; design: dose 300 mg/kg, route intraperitoneal; details: in vivo; in short: as §1

Row | SMILES | Activity [1] | Activity [2] | Activity [3] | Activity [4] | Activity [5] | Activity [6] | Activity [7] | Activity [8] | Activity [9] | Activity [10] | Activity [11] | Activity [12] | Activity [13] | Activity [14] | Activity [15] | Activity [16] | Activity [17] | Activity [18] | Activity [19] | Activity [20]
1 | C=CCNC(=S)N1N=C(c2ccco2)CC1c1ccccc1 (configuration not stated) | Not Active | inactive | inactive | inactive | Not Active | Not Active | inactive | Not Active | Active | 190 s | inactive | -9.52% | inactive | inactive | Not Active | inactive | inactive | Active | inactive | Not Active
2 | CCNC(=S)N1N=C(c2ccco2)CC1c1ccccc1 (configuration not stated) | Not Active | inactive | inactive | inactive | Not Active | Not Active | inactive | Not Active | inactive | 139 s | inactive | -33.8% | inactive | Active | Not Active | inactive | inactive | inactive | inactive | Not Active
3 | S=C(Nc1ccccc1)N1N=C(c2ccco2)CC1c1ccccc1 (configuration not stated) | Not Active | inactive | inactive | inactive | Not Active | Not Active | Active | Not Active | inactive | 184 s | inactive | -12.38% | inactive | inactive | Not Active | inactive | inactive | inactive | inactive | Not Active
4 | NC(=S)N1N=C(c2ccco2)CC1c1ccco1 (configuration not stated) | Not Active | inactive | inactive | Active | Not Active | Not Active | Active | Not Active | inactive | 182 s | inactive | -13.33% | Active | Active | Not Active | inactive | inactive | inactive | inactive | Not Active
5 | c1ccc(N2N=C(c3ccco3)CC2c2ccco2)cc1 (configuration not stated) | Not Active | inactive | inactive | inactive | Not Active | Not Active | inactive | Not Active | Active | 169 s | inactive | -19.52% | inactive | inactive | Not Active | inactive | inactive | Active | inactive | Not Active
6 | CNC(=S)N1N=C(c2ccco2)CC1c1ccco1 (configuration not stated) | Not Active | Active | Active | inactive | Not Active | Not Active | Active | Not Active | inactive | 186 s | Active | -11.42% | inactive | inactive | Not Active | inactive | inactive | inactive | Active | Not Active
7 | N[C@H]1C[C@@H]1c1ccccc1.O=S(=O)(O)O | – | – | – | – | – | – | – | – | – | 57 s | – | -72.85% | – | – | – | – | – | – | – | –
8 | CNC(=S)N1N=C(c2ccco2)CC1c1ccccc1 (configuration not stated) | Not Active | inactive | inactive | inactive | Not Active | Not Active | inactive | Not Active | inactive | 201 s | inactive | -4.28% | inactive | inactive | Not Active | inactive | inactive | inactive | inactive | Not Active
9 | c1ccc(C2CC(c3ccco3)=NN2c2ccccc2)cc1 (configuration not stated) | Not Active | inactive | inactive | inactive | Not Active | Not Active | inactive | Not Active | inactive | 213 s | Active | 1.42% | inactive | inactive | Not Active | inactive | inactive | inactive | inactive | Not Active
